Data from ChEMBL document CHEMBL1129639, “Synthesis and cardiotonic activity of novel pyrimidine derivatives: crystallographic and quantum chemical studies” (J Med Chem, 1996).

Columns and labels:
Cavia porcellus [1] = organism: Cavia porcellus; assay: Effect on the contractile force of spontaneously beating atria from Reserpine-treated guinea pigs as percentage variation from the control at concentration of 3 x 10E-5 M; assay type: functional
Method in brief: (§1)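 Atria from reserpine-treated guinea pigs (reserpine 2 mg/kg ip, 48 and 24 h before death; only tyramine-unresponsive preparations used). Bath solution at 29 °C, gassed 95% O2/5% CO2, pH 7.5, resting tension […]. After 90 min equilibration, compound added cumulatively, 5 min per concentration. Isometric developed-tension amplitude or beating rate given as % variation from untreated control. Mean ± SEM, 6-10 assays.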

Cavia porcellus [2] = organism: Cavia porcellus; assay: Effect on the contractile force of spontaneously beating atria from Reserpine-treated guinea pigs as percentage variation from the control at concentration of 10E-6 M; assay type: functional; method in brief: as §1
Cavia porcellus [3] = organism: Cavia porcellus; assay: Compound was evaluated for its effect on the frequency rate of spontaneously beating atria from Reserpine-treated guinea pigs as percentage variation from the control at concentration of 3 x 10E-5 M; assay type: functional; method in brief: as §1
Cavia porcellus [4] = organism: Cavia porcellus; assay: Effect on the frequency rate of spontaneously beating atria from Reserpine-treated guinea pigs as percentage variation from the control at concentration of 10E-5 M; assay type: functional; method in brief: as §1
Cavia porcellus [5] = organism: Cavia porcellus; assay: Compound was evaluated for its effect on the frequency rate of spontaneously beating atria from Reserpine-treated guinea pigs as percentage variation from the control at concentration of 3 x 10E-6 M; assay type: functional; method in brief: as §1
Cavia porcellus [6] = organism: Cavia porcellus; assay: Compound was evaluated for its effect on the frequency rate of spontaneously beating atria from Reserpine-treated guinea pigs as percentage variation from the control at concentration of 3 x 10E-4 M; assay type: functional; method in brief: as §1
Cavia porcellus [7] = organism: Cavia porcellus; assay: Effect on the contractile force of spontaneously beating atria from Reserpine-treated guinea pigs as percentage variation from the control at concentration of 10E-5 M; assay type: functional; method in brief: as §1
Cavia porcellus [8] = organism: Cavia porcellus; assay: Effect on the contractile force of spontaneously beating atria from Reserpine-treated guinea pigs as percentage variation from the control at concentration of 10E-3 M; assay type: functional; method in brief: as §1
Cavia porcellus [9] = organism: Cavia porcellus; assay: Effect on the contractile force of spontaneously beating atria from Reserpine-treated guinea pigs as percentage variation from the control at concentration of 3 x 10E-6 M; assay type: functional; method in brief: as §1
Cavia porcellus [10] = organism: Cavia porcellus; assay: Effect on the frequency rate of spontaneously beating atria from Reserpine-treated guinea pigs as percentage variation from the control at concentration of 10E-4 M; assay type: functional; method in brief: as §1
Cavia porcellus [11] = organism: Cavia porcellus; assay: Effect on the contractile force of spontaneously beating atria from Reserpine-treated guinea pigs as percentage variation from the control at concentration of 3 x 10E-4 M; assay type: functional; method in brief: as §1
Cavia porcellus [12] = organism: Cavia porcellus; assay: Effect on the contractile force of spontaneously beating atria from Reserpine treated guinea pigs as percentage variation from the control at concentration of 10E-4 M; assay type: functional; method in brief: as §1
Cavia porcellus [13] = organism: Cavia porcellus; assay: Effect on the frequency rate of spontaneously beating atria from Reserpine-treated guinea pigs as percentage variation from the control at concentration of 10E-3 M; assay type: functional; method in brief: as §1
Cavia porcellus [14] = organism: Cavia porcellus; assay: Effect on the frequency rate of spontaneously beating atria from Reserpine-treated guinea pigs as percentage variation from the control at concentration of 10E-6 M; assay type: functional; method in brief: as §1
Cavia porcellus [15] = organism: Cavia porcellus; assay: Compound was evaluated for its effect on the frequency rate of spontaneously beating atria from Reserpine-treated guinea pigs as percentage variation from the control at different concentration of 10E-4 M; assay type: functional; method in brief: as §1
Cavia porcellus [16] = organism: Cavia porcellus; assay: Compound was evaluated for its effect on the frequency rate of spontaneously beating atria from Reserpine-treated guinea pigs as percentage variation from the control at different concentration of 10E-3 M; assay type: functional; method in brief: as §1
Cavia porcellus [17] = organism: Cavia porcellus; assay: Compound was evaluated for its effect on the frequency rate of spontaneously beating atria from Reserpine-treated guinea pigs as percentage variation from the control at different concentration of 3 x 10E-4 M; assay type: functional; method in brief: as §1
Cavia porcellus [18] = organism: Cavia porcellus; assay: Compound was evaluated for its effect on the frequency rate of spontaneously beating atria from Reserpine-treated guinea pigs as percentage variation from the control at different concentration of 10E-5 M; assay type: functional; method in brief: as §1
Cavia porcellus [19] = organism: Cavia porcellus; assay: Compound was evaluated for its effect on the frequency rate of spontaneously beating atria from Reserpine-treated guinea pigs as percentage variation from the control at different concentration of 3 x 10E-5 M; assay type: functional; method in brief: as §1
Cavia porcellus [20] = organism: Cavia porcellus; assay: Inotropic effect in electrically driven left atrium from reserpine-treated guinea pigs at concentration of 10E-3 M; assay type: functional, Cardiac atrium
Method in brief: (§2)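 Electrically driven left atrium from reserpine-treated guinea pigs (tyramine-unresponsive), 29 °C, pH 7.5, resting tension […], 90 min equilibration. Compound dissolved in DMSO and added cumulatively, 5 min per step. Where used, adenosine deaminase was preincubated 20 min, and basal force was taken after ADA addition. Developed tension given as % change over control. Mean ± SEM of six assays.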

Cavia porcellus [21] = organism: Cavia porcellus; assay: Inotropic Response in Electrically Driven Left Atrium from Reserpine-Treated Guinea Pigs in the absence of adenosine deaminase (ADA) at 10E-3 M; assay type: functional; method in brief: as §2
Cavia porcellus [22] = organism: Cavia porcellus; assay: Inotropic Response in Electrically Driven Left Atrium from Reserpine-Treated Guinea Pigs in the presence of 2 U/mL of adenosine deaminase (ADA) at 3 x 10E-5 M; assay type: functional; method in brief: as §2
Cavia porcellus [23] = organism: Cavia porcellus; assay: Inotropic Response in Electrically Driven Left Atrium from Reserpine-Treated Guinea Pigs in the presence of 2 U/mL of adenosine deaminase (ADA) at 3 x 10E-6 M; assay type: functional; method in brief: as §2
Cavia porcellus [24] = organism: Cavia porcellus; assay: Inotropic Response in Electrically Driven Left Atrium from Reserpine-Treated Guinea Pigs in the absence of adenosine deaminase (ADA) at 10E-4 M; assay type: functional; method in brief: as §2
Cavia porcellus [25] = organism: Cavia porcellus; assay: Inotropic effect in electrically driven left atrium from reserpine-treated guinea pigs at concentration of 3 x 10E-4 M; assay type: functional, Cardiac atrium; method in brief: as §2
Cavia porcellus [26] = organism: Cavia porcellus; assay: Inotropic Response in Electrically Driven Left Atrium from Reserpine-Treated Guinea Pigs in the absence of adenosine deaminase (ADA) at 10E-5 M; assay type: functional; method in brief: as §2
Cavia porcellus [27] = organism: Cavia porcellus; assay: Inotropic Response in Electrically Driven Left Atrium from Reserpine-Treated Guinea Pigs in the absence of adenosine deaminase (ADA) at 3 x 10E-4 M; assay type: functional; method in brief: as §2
Cavia porcellus [28] = organism: Cavia porcellus; assay: Inotropic effect in electrically driven left atrium from reserpine-treated guinea pigs at concentration of 3 x 10E-5 M; assay type: functional, Cardiac atrium; method in brief: as §2
Cavia porcellus [29] = organism: Cavia porcellus; assay: Inotropic Response in Electrically Driven Left Atrium from Reserpine-Treated Guinea Pigs in the presence of 2 U/mL of adenosine deaminase (ADA) at 10E-4 M; assay type: functional; method in brief: as §2
Cavia porcellus [30] = organism: Cavia porcellus; assay: Inotropic effect in electrically driven left atrium from reserpine-treated guinea pigs at concentration of 10E-5 M; assay type: functional, Cardiac atrium; method in brief: as §2
Cavia porcellus [31] = organism: Cavia porcellus; assay: Inotropic Response in Electrically Driven Left Atrium from Reserpine-Treated Guinea Pigs in the absence of adenosine deaminase (ADA) at 3 x 10E-6 M; assay type: functional; method in brief: as §2
Cavia porcellus [32] = organism: Cavia porcellus; assay: Inotropic effect in electrically driven left atrium from reserpine-treated guinea pigs at concentration of 10E-4 M; assay type: functional, Cardiac atrium; method in brief: as §2
Cavia porcellus [33] = organism: Cavia porcellus; assay: Inotropic Response in Electrically Driven Left Atrium from Reserpine-Treated Guinea Pigs in the absence of adenosine deaminase (ADA) at 3 x 10E-5 M; assay type: functional; method in brief: as §2
Cavia porcellus [34] = organism: Cavia porcellus; assay: Inotropic Response in Electrically Driven Left Atrium from Reserpine-Treated Guinea Pigs in the presence of 2 U/mL of adenosine deaminase (ADA) at 10E-5 M; assay type: functional; method in brief: as §2
Cavia porcellus [35] = organism: Cavia porcellus; assay: Inotropic effect in electrically driven left atrium from reserpine-treated guinea pigs at concentration of 3 x 10E-6 M; assay type: functional, Cardiac atrium; method in brief: as §2
Cavia porcellus [36] = organism: Cavia porcellus; assay: Inotropic effect in electrically driven left atrium from reserpine-treated guinea pigs at concentration of 10E-6 M; assay type: functional, Cardiac atrium; method in brief: as §2
Adenosine receptor A1 = target: T1, Adenosine receptor A1 (Cavia porcellus, UniProt P47745); assay: Inhibition of [3H]-CHA binding to Adenosine A1 receptor in guinea pig heart
T1 sequence (P47745 whole entry): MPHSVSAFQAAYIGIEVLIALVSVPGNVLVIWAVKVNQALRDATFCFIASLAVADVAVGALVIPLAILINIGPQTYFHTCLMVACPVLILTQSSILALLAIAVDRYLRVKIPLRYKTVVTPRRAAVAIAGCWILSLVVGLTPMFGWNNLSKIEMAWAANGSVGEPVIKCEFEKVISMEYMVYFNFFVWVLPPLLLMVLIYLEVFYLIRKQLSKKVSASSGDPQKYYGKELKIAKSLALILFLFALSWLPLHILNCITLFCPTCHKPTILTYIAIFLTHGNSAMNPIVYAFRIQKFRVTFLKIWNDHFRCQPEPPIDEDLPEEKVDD
Method in brief: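 Guinea pig heart membranes prepared in 50 mM Tris-HCl pH 7.4 and pretreated with adenosine deaminase 2 IU/mL for 30 min at 37 °C. Incubated with 1 nM [3H]CHA, membranes from 15 mg tissue, 120 min at 23 °C. Bound ligand separated by GF/B filtration; nonspecific binding defined with (R)-PIA. Six concentrations tested in triplicate; IC50 by probit analysis.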

Cavia porcellus [37] = organism: Cavia porcellus; assay: Inotropic Response in Electrically Driven Left Atrium from Reserpine-Treated Guinea Pigs in the presence of 2 U/mL of adenosine deaminase (ADA) at 3 x 10E-4 M; assay type: functional; method in brief: as §2
Cavia porcellus [38] = organism: Cavia porcellus; assay: Inotropic Response in Electrically Driven Left Atrium from Reserpine-Treated Guinea Pigs in the presence of 2 U/mL of adenosine deaminase (ADA) at 10E-3 M; assay type: functional; method in brief: as §2

Structure (SMILES)	Variation (Cavia porcellus [1]) [%]	Variation (Cavia porcellus [2]) [%]	Variation (Cavia porcellus [3]) [%]	Variation (Cavia porcellus [4]) [%]	Variation (Cavia porcellus [5]) [%]	Variation (Cavia porcellus [6]) [%]	Variation (Cavia porcellus [7]) [%]	Variation (Cavia porcellus [8]) [%]	Variation (Cavia porcellus [9]) [%]	Variation (Cavia porcellus [10]) [%]	Variation (Cavia porcellus [11]) [%]	Variation (Cavia porcellus [12]) [%]	Variation (Cavia porcellus [13]) [%]	Variation (Cavia porcellus [14]) [%]	also measured
COCc1nc(N(C)C)ncc1C(=O)OC	14.95	3.04	3.57	2.85	0	7.14	11.14	25.41	6.93	7.14	18.95	16.95	11.43	0	
Cc1nc(N(C)C)ncc1C(=O)O	8.62	0	3.22	9.67	6.45	6.45	5.18	21.96	3.77	3.22	15.77	10.82	-3.12	0	
CN(C)c1ncc(C(=O)O)c(C(C)(C)C)n1	12.51	3.51			3.33		9.67	18.64	7.58		14.21	13.23		0	Variation (Cavia porcellus [15]): 3.71%; Variation (Cavia porcellus [16]): 11.11%; Variation (Cavia porcellus [17]): 7.42%; Variation (Cavia porcellus [18]): 3.33%; Variation (Cavia porcellus [19]): 3.33%
CN(C)c1ncc(C(=O)O)c(Cc2ccccc2)n1	22.89	3.52	-3.85	0	0	-5.69	15.24	88.05	9.37	-5.02	67.75	35.26	-10.25	0	Variation (Cavia porcellus [20]): 78.6%; Increase (Cavia porcellus [21]): 88.35%; Increase (Cavia porcellus [22]): 9.52%; Increase (Cavia porcellus [23]): 0%; Increase (Cavia porcellus [24]): 44.95%; Variation (Cavia porcellus [25]): 53%; Increase (Cavia porcellus [26]): 27.41%; Increase (Cavia porcellus [27]): 66.21%; Variation (Cavia porcellus [28]): 24.7%; Increase (Cavia porcellus [29]): 19.1%; Variation (Cavia porcellus [30]): 16.5%; Increase (Cavia porcellus [31]): 11.21%; Variation (Cavia porcellus [32]): 36.3%; Increase (Cavia porcellus [33]): 33.61%; Increase (Cavia porcellus [34]): 4.76%; Variation (Cavia porcellus [35]): 9.7%; Variation (Cavia porcellus [36]): 3.23%; IC50 (Adenosine receptor A1): 583 µM; Increase (Cavia porcellus [37]): 33.3%; Increase (Cavia porcellus [38]): 57.2%
